pKi: −log10 of the molar value.
Key:
[1] = Bioavailability as maximal plasma concentration in dogs; assay type: ADME, organism-based, Canis lupus familiaris; settings: dog
Summary of the method: (§1)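 Dogs received an oral dose of 10 mg/kg. Cmax is the observed peak plasma concentration after the oral dose. Oral bioavailability is the dose-normalized ratio AUC(po)/AUC, with the plasma concentration–time area taken from zero to infinity.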

[2] = (§2) Bioavailability as maximal plasma concentration in rats; assay type: ADME, organism-based; settings: rat
Summary of the method: (§3)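 Rats (n = 4/group) were given an oral dose of 10 mg/kg in a propylene glycol / poly(ethylene glycol) 400 / water formulation. Cmax is the observed peak plasma concentration after the oral dose. F% is AUC(po)/AUC, with AUC taken from time zero to infinity and normalized for dose.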

[3] = Bioavailability in dog; assay type: ADME, organism-based, Canis lupus familiaris; settings: in vivo; summary of the method: as §1
[4] = Bioavailability in rat; assay type: ADME, organism-based; settings: in vivo; summary of the method: as §3
[5] = test system: Human immunodeficiency virus 1; experiment: Inhibition of viral infection in HIV-1 (RF)-infected MT-2 cells with an oligonucleotide-based sandwich hybridization assay.; assay type: functional, MT2
Summary of the method: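 Uninfected MT-2 cells were preincubated for 30 min with serial dilutions of compound, then infected with HIV-1 RF and cultured for 3 days at 37 °C, 5% CO2. Lysates were assayed for viral RNA by microtiter oligonucleotide sandwich hybridization.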

[6] = biological target: Human immunodeficiency virus type 1 protease (Human immunodeficiency virus 1, UniProt Q72874); experiment: Inhibitory activity against HIV-1 protease
Summary of the method: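 HIV-1 protease Ki from cleavage of a fluorescent peptide substrate, products resolved by HPLC. Inhibitor was tested at four concentrations spanning 0.1–10 000 nM, the range chosen per inhibitor.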

[7] = as §2; assay type: ADME, organism-based; settings: rat; summary of the method: as §3; remark: listed apart in the source
[8] = Human immunodeficiency virus 1, MT2

Row | SMILES | Cmax [1] [nM] | Cmax [2] [nM] | bioavailability [3] [%] | bioavailability [4] [%] | IC90 [5, 8] [nM] | IC90 [5] [nM] | pKi [6] | Cmax [7] [nM]
1 | O=C1N(CC2CC2)[C@H](Cc2ccccc2)[C@H](O)[C@@H](O)[C@@H](Cc2ccccc2)N1CC1CC1 | 9200 | 4300 | 48 | 100 | 1800 |  |  | 
2 | O=C1N(Cc2ccc(CO)cc2)[C@H](Cc2ccccc2)[C@H](O)[C@@H](O)[C@@H](Cc2ccccc2)N1Cc1ccc(CO)cc1 [DMP-323] | 2800 | 780 | 37 | 27 |  | 57 |  | 
3 | O=C1N(Cc2cccc(CO)c2)[C@H](Cc2ccccc2)[C@H](O)[C@@H](O)[C@@H](Cc2ccccc2)N1Cc1cccc(CO)c1 |  | 830 |  | 18 | 38 |  | 9.85 | 
4 | O=C1N(Cc2cccc(O)c2)[C@H](Cc2ccccc2)[C@H](O)[C@@H](O)[C@@H](Cc2ccccc2)N1Cc1cccc(O)c1 | 2000 | 810 | 16 | 30 | 54 |  | 9.92 | 
5 | C=CCN1C(=O)N(CC=C)[C@H](Cc2ccccc2)[C@H](O)[C@@H](O)[C@H]1Cc1ccccc1 |  | 2700 |  | 49 | 4700 |  | 8.28 | 
6 | O=C1N(Cc2cccc(O)c2)[C@H](Cc2ccccc2)[C@H](O)[C@@H](O)[C@@H](Cc2ccccc2)N1Cc1ccc2ccccc2c1 | 2700 | 960 |  |  | 145 |  | 9.48 | 960
